Test results taken from ChEMBL document CHEMBL3352265, “Potentially bioactive organotin(IV) compounds: synthesis, characterization, in vitro bioactivities and interaction with SS-DNA” (Eur J Med Chem, 2014).
Calls of active or inactive are those of the source. No cut-off for these calls is given here.

Tests used:
Escherichia coli [1] = assay: Antibacterial activity against Escherichia coli ATCC 15224 at 40 mg/mL after 24 hrs by disc diffusion method; assay type: functional
How it was run: (§1)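 Disc diffusion. Strains grown in nutrient broth at 37 °C for 24 h. 1% culture (about 10^6 CFU/mL) mixed into nutrient agar at 45 °C and poured. 4 mm paper discs received compound at 40 mg/mL stock in DMSO; final concentrations tested were […]. DMSO served as negative control, roxithromycin and cefixime as positive controls. Triplicate plates incubated at 37 °C for 24 h. Complete-inhibition zone diameter (mm) recorded as the mean of 3.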

Staphylococcus aureus [2] = assay: Antibacterial activity against Staphylococcus aureus ATCC 6538 at 40 mg/mL after 24 hrs by disc diffusion method; assay type: functional; how it was run: as §1
Klebsiella aerogenes [3] = assay: Antibacterial activity against Enterobacter aerogenes ATCC 13048 at 40 mg/mL after 24 hrs by disc diffusion method; assay type: functional; how it was run: as §1
Salmonella typhimurium [4] = assay: Antibacterial activity against Salmonella typhimurium ATCC 14028 at 40 mg/mL after 24 hrs by disc diffusion method; assay type: functional, Salmonella enterica subsp. enterica serovar Typhimurium; settings: for inhibition zone (IZ): Salmonella enterica subsp. enterica serovar Typhimurium; how it was run: as §1
[5] = test system: Bordetella bronchiseptica; assay: Antibacterial activity against Bordetella bronchiseptica ATCC 4617 at 40 mg/mL after 24 hrs by disc diffusion method; assay type: functional; how it was run: as §1
Bacillus spizizenii [6] = assay: Antibacterial activity against Bacillus subtilis ATCC 6633 at 40 mg/mL after 24 hrs by disc diffusion method; assay type: functional; how it was run: as §1
Escherichia coli [7] = assay: Antibacterial activity against Escherichia coli ATCC 15224 after 18 hrs by microdilution method; assay type: functional
How it was run: (§2)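 Broth microdilution. Twofold dilutions in culture broth at […]. Each well inoculated with bacterial suspension (10^8 CFU/mL, about 10^5 CFU/well). Sterility control and growth control (broth plus DMSO) included. Incubated at 36 °C for 18 h, in triplicate. MIC taken as the lowest concentration inhibiting growth, given in micrograms per mL.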

Staphylococcus aureus [8] = assay: Antibacterial activity against Staphylococcus aureus ATCC 6538 after 18 hrs by microdilution method; assay type: functional; how it was run: as §2
Klebsiella aerogenes [9] = assay: Antibacterial activity against Enterobacter aerogenes ATCC 13048 after 18 hrs by microdilution method; assay type: functional, organism-based; how it was run: as §2
[10] = test system: Bordetella bronchiseptica; assay: Antibacterial activity against Bordetella bronchiseptica ATCC 4617 after 18 hrs by microdilution method; assay type: functional; how it was run: as §2
Bacillus spizizenii [11] = assay: Antibacterial activity against Bacillus subtilis ATCC 6633 after 18 hrs by microdilution method; assay type: functional; how it was run: as §2
Aspergillus niger [12] = assay: Antifungal activity against Aspergillus niger FCBP 0198 at 40 mg/mL after 7 days by disc diffusion method; assay type: functional
How it was run: (§3)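 Disc diffusion on SDA. Fungi cultured at 28 °C for 24 h. 4 mm discs received compound at 40 mg/mL stock in DMSO. DMSO served as negative control, terbinafine as positive control. Plates incubated at 28 °C for 7 days. Growth diameter (mm) measured and inhibition calculated against the negative control. MIC taken as the lowest concentration with no growth.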

Aspergillus fumigatus [13] = assay: Antifungal activity against Aspergillus fumigatus FCBP 66 at 40 mg/mL after 7 days by disc diffusion method; assay type: functional; how it was run: as §3
Aspergillus flavus [14] = assay: Antifungal activity against Aspergillus flavus FCBP 0064 at 40 mg/mL after 7 days by disc diffusion method; assay type: functional; how it was run: as §3
Mucor [15] = assay: Antifungal activity against Mucor FCBP 0400 at 40 mg/mL after 7 days by disc diffusion method; assay type: functional; how it was run: as §3
Aspergillus niger [16] = assay: Antifungal activity against Aspergillus niger FCBP 0198 after 7 days by disc diffusion method; assay type: functional, organism-based; how it was run: as §3
Aspergillus fumigatus [17] = assay: Antifungal activity against Aspergillus fumigatus FCBP 66 after 7 days by disc diffusion method; assay type: functional, organism-based; how it was run: as §3
Aspergillus flavus [18] = assay: Antifungal activity against Aspergillus flavus FCBP 0064 after 7 days by disc diffusion method; assay type: functional, organism-based; how it was run: as §3
Mucor [19] = assay: Antifungal activity against Mucor FCBP 0400 at 40 mg/mL by disc diffusion method; assay type: functional, organism-based; how it was run: as §3
Artemia salina = assay: Cytotoxicity in brine shrimp assessed as mortality after 24 hrs; assay type: functional
[20] = test system: Agrobacterium tumefaciens; assay: Antitumor activity against Agrobacterium tumefaciens -induced tumor at 1000 ug/ml after 21 days by potato disc bioassay technique; assay type: functional
How it was run: (§4)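 Potato disc assay with 48 h culture of A. tumefaciens At-10. Inoculum contained compound at […]. Red-skinned potatoes sterilized in 0.1% HgCl2; 8 mm × 4 mm discs placed ten per 1.5% agar plate, […] each. Incubated at 28 °C in the dark for 21 days, in triplicate. Discs stained with Lugol's and tumors counted. Percent inhibition calculated against the negative control.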

[21] = test system: Agrobacterium tumefaciens; assay: Antitumor activity against Agrobacterium tumefaciens -induced tumor at 100 ug/ml after 21 days by potato disc bioassay technique; assay type: functional; how it was run: as §4
[22] = test system: Agrobacterium tumefaciens; assay: Antitumor activity against Agrobacterium tumefaciens -induced tumor at 10 ug/ml after 21 days by potato disc bioassay technique; assay type: functional; how it was run: as §4
Escherichia coli [23] = assay: Induction of Escherichia coli pBR322 DNA damage assessed as open circular form at 1000 ug/ml after 60 mins by gel electrophoresis
Escherichia coli [24] = assay: Induction of Escherichia coli pBR322 DNA damage assessed as open circular form at 100 ug/ml after 60 mins by gel electrophoresis
Escherichia coli [25] = assay: Induction of Escherichia coli pBR322 DNA damage assessed as open circular form at 10 ug/ml after 60 mins by gel electrophoresis
Escherichia coli [26] = assay: Induction of Escherichia coli pBR322 DNA damage assessed as open circular form at 1 ug/ml after 60 mins by gel electrophoresis
Salmonella typhimurium [27] = assay: Antibacterial activity against Salmonella typhimurium ATCC 14028 after 18 hrs by microdilution method; assay type: functional; settings: Salmonella enterica subsp. enterica serovar Typhimurium; how it was run: as §2

Compound | inhibition zone (IZ) (Escherichia coli [1]) [mm] | inhibition zone (IZ) (Staphylococcus aureus [2]) [mm] | inhibition zone (IZ) (Klebsiella aerogenes [3]) [mm] | inhibition zone (IZ) (Salmonella typhimurium [4]) [mm] | inhibition zone (IZ) [5] [mm] | inhibition zone (IZ) (Bacillus spizizenii [6]) [mm] | MIC (Escherichia coli [7]) [µg/mL] | MIC (Staphylococcus aureus [8]) [µg/mL] | MIC (Klebsiella aerogenes [9]) [µg/mL] | MIC [10] [µg/mL] | MIC (Bacillus spizizenii [11]) [µg/mL] | inhibition zone (IZ) (Aspergillus niger [12]) [mm] | inhibition zone (IZ) (Aspergillus fumigatus [13]) [mm] | inhibition zone (IZ) (Aspergillus flavus [14]) [mm] | inhibition zone (IZ) (Mucor [15]) [mm] | MIC (Aspergillus niger [16]) [µg/mL] | LD50 (Artemia salina) [µg/mL] | Activity [20] [%] | Activity [21] [%] | Activity [22] [%] | other results
C=CC1=C(C(=O)O)N2C(=O)[C@@H](NC(=O)/C(=N\OCC(=O)O)c3csc(N)n3)[C@H]2SC1 [CEFIXIME] |  |  |  |  |  |  |  |  |  |  |  |  |  |  |  |  |  |  |  |  | zone of inhibition at 40000 µg/mL (Escherichia coli [1]; ATCC 15224, 24 h, read-out: DIZ): 24 mm; zone of inhibition at 40000 µg/mL (Staphylococcus aureus [2]; ATCC 6538, 24 h, read-out: DIZ): 26 mm; zone of inhibition at 40000 µg/mL (Klebsiella aerogenes [3]; ATCC 13048, 24 h, read-out: DIZ): 10 mm; zone of inhibition at 40000 µg/mL (Salmonella typhimurium [4]; Salmonella enterica, ATCC 14028, 24 h, read-out: DIZ): 26 mm; zone of inhibition at 40000 µg/mL ([5]; ATCC 4617, 24 h, read-out: DIZ): 13 mm; zone of inhibition at 40000 µg/mL (Bacillus spizizenii [6]; ATCC 6633, 24 h, read-out: DIZ): 25 mm
Diphenylstannanediyl bis(4-(2-methoxyphenylamino)-4-oxobutanoate | 14 | 16 | 15 | 0 | 11 | 17 | 25 | 100 | 150 | 200 | 100 | 30 | 32 | 26 | 22 | 1.56 | 0.403 | 85.3 | 62.2 | 43.9 | MIC (Aspergillus fumigatus [17]): 6.25 µg/mL; MIC (Aspergillus flavus [18]): 6.25 µg/mL; MIC (Mucor [19]): 6.25 µg/mL; Activity (Escherichia coli [23]): Active; Activity (Escherichia coli [24]): Active; Activity (Escherichia coli [25]): Active; Activity (Escherichia coli [26]): Active
CC[C@]1(O)C[C@H]2CN(CCc3c([nH]c4ccccc34)[C@@](C(=O)OC)(c3cc4c(cc3OC)N(C=O)[C@H]3[C@@](O)(C(=O)OC)[C@H](OC(C)=O)[C@]5(CC)C=CCN6CC[C@]43[C@@H]65)C2)C1 [VINCRISTINE] |  |  |  |  |  |  |  |  |  |  |  |  |  |  |  |  |  | 100 | 100 | 100 | 
Dimethylstannanediyl bis(4-(2-methoxyphenylamino)-4-oxobutanoate) | 16 | 17 | 21 | 16 | 19 | 18 | 50 | 100 | 100 | 50 | 100 | 15 | 0 | 0 | 0 | 200 | 2.89 | 91.4 | 62.9 | 43.2 | MIC (Salmonella typhimurium [27]): 150 µg/mL; Activity (Escherichia coli [23]): Active; Activity (Escherichia coli [24]): Active; Activity (Escherichia coli [25]): Active; Activity (Escherichia coli [26]): Active
Dibenzylstannanediyl bis[4-(2-methoxyphenylamino)-4-oxobutanoate] | 16 | 20 | 14 | 0 | 19 | 11 | 50 | 100 | 150 | 50 | 200 | 11 | 0 | 0 | 0 | 200 | 1.1 | 87.1 | 52 | 19.3 | Activity (Escherichia coli [23]): Active; Activity (Escherichia coli [24]): Active; Activity (Escherichia coli [25]): Active; Activity (Escherichia coli [26]): Active
Dibutylstannanediyl bis(4-(2-methoxyphenylamino)-4-oxobutanoate) | 17 | 14 | 27 | 17 | 20 | 22 | 50 | 100 | 25 | 50 | 50 | 14 | 12 | 0 | 0 | 150 | 0.611 | 88.3 | 65.5 | 50.2 | MIC (Salmonella typhimurium [27]): 50 µg/mL; MIC (Aspergillus fumigatus [17]): 200 µg/mL; Activity (Escherichia coli [23]): inactive; Activity (Escherichia coli [24]): inactive; Activity (Escherichia coli [25]): inactive; Activity (Escherichia coli [26]): inactive
